According to paper PMC6397674 (Clinical cancer research : an official journal of the …, 2018):

What was measured:
[1] = system: murine genetically engineered T-ALL and human T-ALL cell lines such as MOLT4, Jurkat, HPB-ALL and KARPAS45; conditions: cited from earlier work
T-ALL cell lines = type: cell-based, human; conditions: read-out: IC50 values, 72 hours of culture
Outline: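 Human T-ALL cell lines (CEM, Jurkat, MOLT4, Loucy, PEER) were cultured with a range of test compound concentrations for 72 hours. IC50 was calculated from the dose-response curves. Values are means ± S.D. of three independent experiments, compared by one-way ANOVA with Tukey's multiple comparison test.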

[2] = for changes in complete blood count, liver and kidney functions, histopathological examination of some organs: NOD/SCID mice treated with up to 150 mg/kg
Jurkat cells = assay: Systemic T-ALL, tail-vein injection of luciferase-expressing Jurkat cells; type: in vivo, NOD/SCID mice; conditions: S2157 50 mg/kg, OG-L002 12.5 mg/kg (its MTD), twice a week for 3 weeks
T-ALL cells = assay: Subcutaneous T-ALL xenograft; type: in vivo, NOD/SCID mice; conditions: for side effects / size of subcutaneous tumors: intraperitoneal injection at 50 mg/kg, 3 times a week
[3] = system: CD34-positive normal hematopoietic progenitor cells; assay: Viability of CD34-positive normal bone marrow progenitor cells; type: cell-based; conditions: 72 hours, with stem cell factor and thrombopoietin
Outline: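 Purchased CD34-positive normal bone marrow progenitor cells were cultured with stem cell factor and thrombopoietin, without or with various concentrations of test compound, for 72 hours. Jurkat cells were treated in parallel as a control. Viability was measured by MTT reduction as a percentage of untreated controls. Values are mean ± S.D. of three independent experiments, compared by one-way ANOVA with Bonferroni post-hoc test.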

[4] = system: mitogen-activated normal T-lymphocytes; assay: Viability of mitogen-activated normal T-lymphocytes; type: cell-based
[5] = Pharmacokinetic study, plasma and brain concentrations by LC-MS/MS; type: in vivo, NOD/SCID mice; conditions: for Brain/Plasma ratio / AUC / Brain concentration at 0.5 h / Plasma concentration at 0.5 h / T1/2 / nAUC (dose-normalized AUC): NOD.CB17-PrkdcSCID/J mice, single intraperitoneal injection, 50 mg/kg, n = 3; for Brain/Plasma ratio: 0.5 h
MOLT4 cells [6] = type: in vivo, NOD/SCID mice; conditions: for effect on CNS leukemia: murine xenotransplant model, histopathological examination / imaging
MOLT4 cells [7] = assay: Isobologram / combination index analysis with anti-leukemic drugs; type: cell-based, human; conditions: 72 hours
Outline: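 MOLT4 cells exposed to each of several anti-leukemia drugs, without or with the test compound, for 72 h to generate dose-response curves for each combination. Combination index calculated by the Chou–Talalay method; CI <1.0 taken as synergism. Mean ± S.D. from three independent experiments.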

[8] = system: ZEB2-positive ETP-ALL cell lines such as Loucy and PEER; assay: Efficacy in relation to ZEB2 expression in T-ALL and ETP-ALL cell lines; type: cell-based, human
primary T-ALL cells = assay: Combination with anti-leukemic drugs in primary T-ALL cells; type: cell-based, human
T-ALL = conditions: read-out: IC50 values; cited from earlier work
[9] = single intraperitoneal injection at 50 mg/kg, NOD/SCID and ICR mice

| Structure (SMILES) | IC50 (T-ALL cell lines) | anti-leukemic activity in Jurkat-transplanted mice (Jurkat cells) | side effects (T-ALL cells) | size of subcutaneous tumors (T-ALL cells) | viability of CD34-positive normal hematopoietic progenitor cells [3] | viability of mitogen-activated normal T-lymphocytes [4] | Brain/Plasma ratio [5] | AUC [5] | Brain concentration at 0.5 h [5] | Plasma concentration at 0.5 h [5] | T1/2 [5] | nAUC (dose-normalized AUC) [5] | changes in complete blood count, liver and kidney functions, histopathological examination of some organs [2] | effect on CNS leukemia (MOLT4 cells [6]) | combined effect with L-asparaginase (MOLT4 cells [7]) | combined effect with dexamethasone (MOLT4 cells [7]) | efficacy in ZEB2-positive ETP-ALL cell lines [8] | other results |
| --- | --- | --- | --- | --- | --- | --- | --- | --- | --- | --- | --- | --- | --- | --- | --- | --- | --- | --- |
| O=C(O)c1ccc(CN2CCC(CN[C@@H]3C[C@H]3c3ccccc3)CC2)cc1 [GSK2879552] | – | – | – | – | – | – | – | – | – | – | – | – | – | – | – | – | – | pro-apoptotic activity [1]: failed to show pro-apoptotic activity |
| N[C@H]1C[C@@H]1c1ccc(-c2cccc(O)c2)cc1 [OG-L002, reference compound] | ≥ 20 µM | failed to show anti-leukemic activity | – | – | – | – | – | – | – | – | – | – | – | – | – | – | – | maximum tolerated dose (MTD) ([2]; NOD/SCID mice, intraperitoneal injection): 12.5 mg/kg; dose after which recipients died immediately ([2]; NOD/SCID mice, intraperitoneal injection, unknown causes): ≥ 25 mg/kg |
| N[C@@H]1C[C@H]1c1cc(F)cc(F)c1OCc1ccccc1 [S2101] | ≥ 20 µM | – | – | – | – | – | – | – | – | – | – | – | – | – | – | – | – | – |
| Cl.N[C@H]1CCN(C(=O)CN[C@@H]2C[C@H]2c2cc(F)cc(F)c2OCc2ccccc2)C1 [S2116] | – | – | negligible side effects, such as moderate leukocytosis and thrombocytopenia without bleeding tendency | less than 20 % of that in the untreated control | did not affect the viability | modestly inhibited | 0.17 ± 0.03 | 41.78 ± 8.66 µM·h | 1.35 ± 0.39 µmol/kg | 8.17 ± 2.80 µM | 10.88 ± 2.97 h | 0.84 ± 0.17 µM·h | no obvious changes were observed | failed to eradicate CNS disease | synergistic | additive | relatively ineffective | overall survival of MOLT4-inoculated mice (T-ALL cells; MOLT4-inoculated NOD/SCID mice): significantly prolonged; combined effect with cytosine arabinoside (MOLT4 cells [7]): additive |
| CN1CCN(C(=O)CN[C@@H]2C[C@H]2c2cc(F)cc(F)c2OCc2ccccc2)CC1.Cl [S2157] | – | therapeutic benefit of S2157 including the eradication of CNS disease | negligible side effects, such as moderate leukocytosis and thrombocytopenia without bleeding tendency | less than 20 % of that in the untreated control | did not affect the viability | modestly inhibited | 13.0 ± 6.26 | 5.75 ± 3.67 µM·h | 64.0 ± 3.46 µmol/kg | 5.71 ± 2.47 µM | 0.88 ± 0.04 h | 0.11 ± 0.07 µM·h | no obvious changes were observed | CNS leukemia nearly disappeared | synergistic | synergistic | relatively ineffective | combined effect with L-asparaginase (primary T-ALL cells): synergy; combined effect with dexamethasone (primary T-ALL cells): synergy; brain/plasma concentration ratio relative to S2116 [5, 9]: > 75 fold; maximal brain concentration relative to S2116 [5, 9]: approximately 50 fold; hazard ratio against untreated mice, single agent (MOLT4 cells [6]; 50 mg/kg ip twice a week, log-rank test, P = 0.0246): 0.2371; hazard ratio against untreated control, combination with dexamethasone (MOLT4 cells [6]; S2157 50 mg/kg ip twice a week plus dexamethasone 10 mg/kg ip 5 times a week): 0.1787; neurotoxicity (MOLT4 cells [6]; murine xenografts): without detectable neurotoxicity; growth of MOLT4 cells (bioluminescence) (MOLT4 cells [6]; twice-per-week injection at either 30 mg/kg or 50 mg/kg): almost completely suppressed the growth of MOLT4 cells in most but not all mice; combined effect with 4-hydroxycyclophosphamide (4-OHCY) (MOLT4 cells [7]): additive; combined effect with bortezomib (MOLT4 cells [7]): additive |
| Cn1cc(C(=O)Nc2ccc([C@@H]3C[C@H]3NCC3CC3)cc2)cn1 [T-3775440] | – | – | – | – | – | – | – | – | – | – | – | – | – | – | – | – | – | IC50 (T-ALL): > 10 µM |
